Consider 22 compounds from ChEMBL document CHEMBL4616681, “Discovery of 3-Pyridyl Isoindolin-1-one Derivatives as Potent, Selective, and Orally Active Aldosterone Synthase (CYP11B2) Inhibitors” (J Med Chem, 2020).

The target of data set [1] is T1, Cytochrome P450 11B2, mitochondrial (Homo sapiens, UniProt P19099).
T1 sequence (P19099 whole entry): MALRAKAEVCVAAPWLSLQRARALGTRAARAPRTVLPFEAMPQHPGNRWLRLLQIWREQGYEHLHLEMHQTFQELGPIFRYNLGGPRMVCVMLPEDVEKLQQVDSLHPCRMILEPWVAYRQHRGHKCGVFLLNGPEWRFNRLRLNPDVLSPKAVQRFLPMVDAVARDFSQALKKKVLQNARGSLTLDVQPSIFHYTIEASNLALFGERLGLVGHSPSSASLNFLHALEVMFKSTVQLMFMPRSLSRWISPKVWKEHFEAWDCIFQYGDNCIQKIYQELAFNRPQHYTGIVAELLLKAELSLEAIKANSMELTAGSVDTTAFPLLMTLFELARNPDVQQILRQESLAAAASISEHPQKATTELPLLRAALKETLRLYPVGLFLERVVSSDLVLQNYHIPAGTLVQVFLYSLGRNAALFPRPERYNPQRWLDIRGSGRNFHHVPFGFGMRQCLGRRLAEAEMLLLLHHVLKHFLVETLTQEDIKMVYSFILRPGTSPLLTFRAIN
Nature of the data set: Inhibition of human CYP11B2 expressed in human renal leiomyoblastoma cells harboring FDXR/FDX using 1-deoxycorticosterone as substrate by HTRF assay. Format: cell-based. A digest of the protocol: (§1)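 Cells with endogenous FDXR/FDX and no detectable CYP11B activity, stably transfected (CMV promoter, neomycin selection, G-418 400 µg/mL) with CYP11B1 or CYP11B2 of the named species. Assayed in DMEM/F12 with 2.5% charcoal-treated FCS. Substrate 1 µM 11-deoxycorticosterone (B2) or 11-deoxycortisol (B1), 16 hr. Aldosterone or cortisol in supernatant measured by HTRF. IC50 from 4-parameter MMF fit; selectivity factor is the B1/B2 IC50 ratio.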

Data set [2] deals with T2, Cytochrome P450 11B1, mitochondrial (Homo sapiens, UniProt P15538).
T2 sequence (P15538 whole entry): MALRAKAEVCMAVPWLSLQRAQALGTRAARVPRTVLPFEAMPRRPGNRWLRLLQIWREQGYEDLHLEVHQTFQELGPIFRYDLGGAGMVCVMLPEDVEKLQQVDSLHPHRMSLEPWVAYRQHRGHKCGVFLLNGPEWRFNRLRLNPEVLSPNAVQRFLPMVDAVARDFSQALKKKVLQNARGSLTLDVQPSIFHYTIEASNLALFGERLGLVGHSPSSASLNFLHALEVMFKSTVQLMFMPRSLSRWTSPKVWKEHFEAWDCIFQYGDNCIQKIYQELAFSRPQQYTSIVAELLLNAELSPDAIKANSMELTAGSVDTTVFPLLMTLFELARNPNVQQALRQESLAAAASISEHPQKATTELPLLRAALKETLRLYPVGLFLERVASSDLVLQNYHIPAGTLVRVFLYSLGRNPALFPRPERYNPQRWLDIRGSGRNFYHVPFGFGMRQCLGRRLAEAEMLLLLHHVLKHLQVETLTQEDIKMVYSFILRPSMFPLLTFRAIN
Nature of the data set: Inhibition of human CYP11B1 expressed in human renal leiomyoblastoma cells harboring FDXR/FDX using 1-deoxycortisol as substrate by HTRF assay. Format: ADME, cell-based. A digest of the protocol:
as §1

The nature of data set [3]: Selectivity ratio of IC50 for human CYP11B1 expressed in human renal leiomyoblastoma cells harboring FDXR/FDX to IC50 for human CYP11B2 expressed in human renal leiomyoblastoma cells harboring FDXR/FDX. Format: cell-based. A digest of the protocol:
as §1

The nature of data set [4]: Intrinsic clearance in human liver microsomes preincubated for 10 mins followed by NADPH regenerating system addition and measured up to 30 mins by LC/MS-MS analysis. Format: ADME, Microsome. Conditions: read-out: CLH. The method in brief: (§2)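 Liver microsomes at 0.5 mg protein/mL in 100 mM potassium phosphate, pH 7.4. Compound preincubated 10 min at 37 °C. Intrinsic clearance scaled using the well-stirred liver model.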

Data set [5] in a line: Intrinsic clearance in mouse liver microsomes preincubated for 10 mins followed by NADPH regenerating system addition and measured up to 30 mins by LC/MS-MS analysis. The data set is classed as ADME, Microsome. The method in brief: as §2

`CC(=O)N[C@@H]1CCCc2c1cncc2N1C(=O)c2ccc(Cl)cc2[C@H]1C1CC1`: the 50% inhibitory concentration (IC50) was 100 nM in data set [1] and 22800 nM in data set [2]. Also, the Ratio IC50 in data set [3] came out at 228.
On to `O=C(Nc1cccnc1)c1ccc(Cl)cc1F`, for which the IC50 in data set [1] was 297 nM; in data set [2] it was over 3000 nM. Moreover, the Ratio IC50 in data set [3] was over 10.
As for `CCC(=O)NCc1cncc(N2C(=O)c3ccc(Cl)cc3C2(C)C)c1`, the 50% inhibitory concentration (IC50) in data set [1] turned out to be 282 nM. Also, the Ratio IC50 in data set [3] came to 28.
Take `CC1c2cc(Cl)ccc2C(=O)N1c1cccnc1` (configuration not stated): the half-maximal inhibitory concentration (IC50) in data set [1] stood at 123 nM; in data set [2], 1250 nM. Further, the Ratio IC50 in data set [3] is 10. The predicted hepatic clearance in data set [4] is 12.2 mL/min/kg. For the same compound, the predicted hepatic clearance (CLH) in data set [5] is 66.5 mL/min/kg.
Taken in the same sequence, the figures for `O=C1c2cc(F)c(Cl)cc2CCN1c1cccnc1` were 104 nM, 3540 nM, 34, under 3.5 mL/min/kg and 30.9 mL/min/kg.
Turning to `CC1(C)c2cc(Cl)ccc2C(=O)N1c1cccnc1`, the results for the half-inhibitory concentration (IC50) in data set [1] and in data set [2] were 108 nM and 4280 nM, respectively. Besides, the Ratio IC50 in data set [3] amounted to 40. Also, in data set [4], the predicted hepatic clearance was under 3.5 mL/min/kg. In data set [5], the predicted hepatic clearance (CLH) was 25 mL/min/kg.
As for `CN(C(=O)c1ccc(C#N)cc1)c1cccnc1`, the IC50 in data set [1] and in data set [2] was over 3000 nM throughout.
Take `N#Cc1ccc(C(=O)Nc2cccnc2)cc1`: the IC50 in data set [1] is 454 nM; in data set [2], over 3000 nM. Also, in data set [3], the Ratio IC50 was over 7.
In the case of `Cc1cc(Cl)ccc1C(=O)N(C)c1cccnc1`, the 50% inhibitory concentration (IC50) in data set [1] and in data set [2] was over 3000 nM each time.
`CCS(=O)(=O)NCc1cncc(N2C(=O)c3ccc(Cl)cc3C2(C)C)c1` had an IC50 in data set [1] of 92 nM. In addition, the Ratio IC50 in data set [3] worked out at 31.
For the compound `O=C(Nc1cccnc1)c1ccccc1Cl`, the IC50 was 967 nM in data set [1] and over 3000 nM in data set [2]. In data set [3], the Ratio IC50 was over 3.
Taken in the same sequence, the figures for `Cc1cc(Cl)ccc1C(=O)Nc1cccnc1` were 277 nM, over 3000 nM and over 11.
Regarding `O=C1c2ccc(Cl)cc2C(C2CC2)N1c1cccnc1` (configuration not stated), the IC50 was determined as 161 nM in data set [1] and 32500 nM in data set [2]. Moreover, the Ratio IC50 in data set [3] was determined as 202. In data set [4], the predicted hepatic clearance was 9.4 mL/min/kg.
As to `CC(=O)N[C@H]1CCCc2c1cncc2N1Cc2cc(Cl)ccc2C1=O`, the values for the half-maximal inhibitory concentration (IC50) in data set [1] and in data set [2] were 5140 nM and 39600 nM, respectively. Besides, the Ratio IC50 in data set [3] was found to be 8.
Take `Cc1ccncc1C(=O)N1CC2(C1)CN(c1cncc(N3C(=O)c4ccc(Cl)cc4C3(C)C)c1)C2`: inhibition in data set [1] was half-maximal at 14 nM (IC50). Moreover, the Ratio IC50 in data set [3] turned out to be 1870.
For `CC(=O)N[C@@H]1CCCc2c1cncc2N1C(=O)c2ccc(Cl)cc2[C@@H]1C1CC1`, the IC50 in data set [1] was 354 nM; in data set [2], over 30000 nM. Moreover, the Ratio IC50 in data set [3] is over 85.
For `Cc1ccc(C(=O)Nc2cccnc2)cc1`, the concentration for half-maximal inhibition (IC50) in data set [1] and in data set [2] was over 3000 nM each time.
With `O=C1c2ccc(Cl)cc2C(Cc2ccccc2)N1c1cccnc1` (configuration not stated), the figures for the IC50 in data set [1] and in data set [2] were 1070 nM and 214 nM, respectively. Moreover, in data set [3], the Ratio IC50 was determined as 0.2.
Regarding `O=C(Nc1cccnc1)c1ccc(Cl)cc1`, the values for the concentration for half-maximal inhibition (IC50) in data set [1] and in data set [2] were 420 nM and over 3000 nM, respectively. Besides, the Ratio IC50 in data set [3] was over 7.
Take `O=C1c2ccccc2CN1c1cccnc1`: the 50% inhibitory concentration (IC50) in data set [1] was 1120 nM; in data set [2] it was over 3000 nM. Besides, the Ratio IC50 in data set [3] is over 3.
Turning to `CN(C(=O)c1ccc(Cl)cc1F)c1cccnc1`, the concentration for half-maximal inhibition (IC50) in data set [1] and in data set [2] was over 3000 nM each time.
With `O=C1c2ccc(Cl)cc2C2(CC2)N1c1cccnc1`, the figures for the IC50 in data set [1] and in data set [2] were 120 nM and 4450 nM, respectively. The Ratio IC50 in data set [3] is 37. In addition, the predicted hepatic clearance in data set [4] is 3.5 mL/min/kg.
